Assay results reported in ChEMBL document CHEMBL3351510, “Identification and development of 2-methylimidazo[1,2-a]pyridine-3-carboxamides as Mycobacterium tuberculosis pantothenate synthetase inhibitors” (Bioorg Med Chem, 2014).
Values after ≈ are worked out from the molar mass of the structure shown.

Assays:
Pantothenate synthetase = biological target: T1, Pantothenate synthetase (Mycobacterium tuberculosis, UniProt P9WIL5); assay: Inhibition of Mycobacterium tuberculosis pantothenate synthetase expressed in Escherichia coli BL21 (DE3) by spectrophotometry
T1 sequence (P9WIL5 whole entry): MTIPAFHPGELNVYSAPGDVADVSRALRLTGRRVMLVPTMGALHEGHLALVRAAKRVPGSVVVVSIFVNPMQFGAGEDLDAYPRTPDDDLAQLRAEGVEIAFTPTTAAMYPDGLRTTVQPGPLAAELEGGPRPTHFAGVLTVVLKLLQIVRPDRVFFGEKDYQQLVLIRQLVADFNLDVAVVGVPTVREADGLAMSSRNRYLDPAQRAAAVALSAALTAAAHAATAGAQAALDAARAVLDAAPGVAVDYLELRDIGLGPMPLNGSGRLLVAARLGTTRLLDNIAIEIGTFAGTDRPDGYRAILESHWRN
Summary of the method: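 Reaction started by adding PS diluted in buffer; absorbance at 340 nm read every 12 s for 120 s. Percent inhibition = 100 × [1 − (compound rate − background rate)/(full reaction rate − background rate)].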

[1] = tested on: Mycobacterium tuberculosis; assay: Antimycobacterial activity against Mycobacterium tuberculosis H37Rv ATCC 27294 assessed as growth inhibition after 28 days by agar dilution method; format: functional; conditions: H37Rv ATCC 27294, 672 h
Summary of the method: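 Agar dilution in Middlebrook 7H11 with OADC; two-fold dilutions, final 50 to 0.78 µg/mL. Inoculum from fresh 7H11 slants, 1 mg/mL wet weight in 0.05% Tween 80 saline, diluted 10⁻² (~10⁷ cfu/mL); 5 µL spotted per tube. Incubated 37 °C, read at 28 days; MIC = lowest concentration giving complete growth inhibition. Isoniazid, ethambutol, GSK358607A references.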

[2] = Cytotoxicity against mouse RAW264.7 cells assessed as inhibition of cell viability at 50 uM after 72 hrs by MTT assay; format: cell-based; conditions: read-out: INH
[3] = biological target: T2, Pantothenate synthetase (Mycobacterium tuberculosis) (UniProt P9WIL5); assay: Binding affinity to Mycobacterium tuberculosis pantothenate synthetase assessed as melting temperature by differential scanning fluorimetry
T2 sequence (whole entry): T1 sequence (P9WIL5 whole entry)
Summary of the method: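 Protein–ligand complexes with SYPRO Orange dye heated 25 to 95 °C in 0.1 °C steps; fluorescence tracked to obtain Tm, with shift relative to native protein taken as stabilisation from binding.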

Compound Cc1nc2ccccn2c1C(=O)NNC(=O)c1ccc(Oc2ccccc2)cc1 has an IC50 (Pantothenate synthetase) of 7.22 µM and an MIC [1] of 32.3 µM (≈ 12.5 µg/mL).

Cc1ccc(C(=O)NNC(=O)c2c(C)nc3ccccn23)cc1 gave an IC50 (Pantothenate synthetase) of 3.35 µM and an MIC [1] of 80.9 µM (≈ 24.9 µg/mL).

In the case of Cc1nc2ccccn2c1C(=O)NNC(=O)c1ccco1, the IC50 (Pantothenate synthetase) is reported as 8.93 µM, the cytotoxicity at 72 h, 50 µM [2] is reported as 16.8% and the MIC [1] is reported as 11 µM (≈ 3.12 µg/mL).

Work on Cc1nc2ccccn2c1C(=O)N/N=C/c1ccccc1 yielded an IC50 (Pantothenate synthetase) of 4.86 µM and an MIC [1] of 179 µM (≈ 49.9 µg/mL).

In the case of Cc1ccc(/C=N/NC(=O)c2c(C)nc3ccccn23)cc1, the IC50 (Pantothenate synthetase) is reported as 7.46 µM, the cytotoxicity at 72 h, 50 µM [2] is reported as 16.7% and the MIC [1] is reported as 21.3 µM (≈ 6.24 µg/mL).

Compound COc1ccc(/C=N/NC(=O)c2c(C)nc3ccccn23)cc1 has an IC50 (Pantothenate synthetase) of 6.37 µM and an MIC [1] of 80.9 µM (≈ 24.9 µg/mL).

With Cc1nc2ccccn2c1C(=O)NCc1ccco1 the IC50 (Pantothenate synthetase) was 2.81 µM, the cytotoxicity at 72 h, 50 µM [2] was 20.7% and the MIC [1] was 24.4 µM (≈ 6.23 µg/mL).

For Cc1nc2ccccn2c1C(=O)NC1CCCCC1, the IC50 (Pantothenate synthetase) was 1.99 µM and the MIC [1] was 96.9 µM (≈ 24.9 µg/mL).

In the case of Cc1nc2ccccn2c1C(=O)Nc1cccc(C(F)(F)F)c1, the IC50 (Pantothenate synthetase) is reported as 7.01 µM and the MIC [1] is reported as 78.1 µM (≈ 24.9 µg/mL).

Compound Cc1nc2ccccn2c1C(=O)N/N=C/c1ccc(O)cc1 has an IC50 (Pantothenate synthetase) of 7.49 µM, a cytotoxicity at 72 h, 50 µM [2] of 19.4% and an MIC [1] of 21.2 µM (≈ 6.24 µg/mL).

Compound Cc1nc2ccccn2c1C(=O)NNC(=O)c1ccccc1 has an IC50 (Pantothenate synthetase) of 3.54 µM and an MIC [1] of 42.4 µM (≈ 12.5 µg/mL).

Work on COc1cc(/C=N/NC(=O)c2c(C)nc3ccccn23)cc(OC)c1OC yielded an IC50 (Pantothenate synthetase) of 7.05 µM and an MIC [1] of 67.8 µM (≈ 25 µg/mL).

With Cc1ccc2nc(C)c(C(=O)NCc3cccs3)n2c1 the IC50 (Pantothenate synthetase) was 8.12 µM and the MIC [1] was 0.19 µM (≈ 0.0542 µg/mL).

In the case of CCOc1ccc(NC(=O)c2c(C)nc3ccccn23)cc1, the IC50 (Pantothenate synthetase) is reported as > 25 µM and the MIC [1] is reported as 42.2 µM (≈ 12.5 µg/mL).

With COc1ccccc1C(=O)NNC(=O)c1c(C)nc2ccccn12 the IC50 (Pantothenate synthetase) was 8.21 µM, the cytotoxicity at 72 h, 50 µM [2] was 19% and the MIC [1] was 19.2 µM (≈ 6.24 µg/mL).

In the case of Cc1nc2ccccn2c1C(=O)NCCc1ccccc1, the IC50 (Pantothenate synthetase) is reported as 5.77 µM and the MIC [1] is reported as 89.3 µM (≈ 24.9 µg/mL).

With Cc1nc2ccccn2c1C(=O)NNC(=O)c1ccc(Cl)cc1Cl the IC50 (Pantothenate synthetase) was 5.13 µM, the cytotoxicity at 72 h, 50 µM [2] was 20.1% and the MIC [1] was 17.2 µM (≈ 6.25 µg/mL).

Work on Cc1nc2ccccn2c1C(=O)N/N=C/c1ccc(F)cc1 yielded an IC50 (Pantothenate synthetase) of 3.77 µM, a cytotoxicity at 72 h, 50 µM [2] of 20.9% and an MIC [1] of 21 µM (≈ 6.23 µg/mL).

Work on Cc1nc2ccccn2c1C(=O)NNC(=O)c1cc([N+](=O)[O-])cc([N+](=O)[O-])c1 yielded an IC50 (Pantothenate synthetase) of 6.48 µM, a cytotoxicity at 72 h, 50 µM [2] of 40.6% and an MIC [1] of 16.2 µM (≈ 6.24 µg/mL).

Cc1nc2ccccn2c1C(=O)NCc1ccccc1 showed an IC50 (Pantothenate synthetase) of 2.74 µM, a cytotoxicity at 72 h, 50 µM [2] of 24.5% and an MIC [1] of 23.5 µM (≈ 6.23 µg/mL).

Cc1nc2ccccn2c1C(=O)NNC(=O)C1CCCCC1 gave an IC50 (Pantothenate synthetase) of 7.7 µM, a cytotoxicity at 72 h, 50 µM [2] of 31.7% and an MIC [1] of 10.4 µM (≈ 3.12 µg/mL).

With Cc1nc2ccccn2c1C(=O)N/N=C/c1ccc([N+](=O)[O-])cc1 the IC50 (Pantothenate synthetase) was > 25 µM and the MIC [1] was 38.6 µM (≈ 12.5 µg/mL).

Work on Cc1nc2ccccn2c1C(=O)NNC(=O)c1cccc2ccccc12 yielded a Tm [3] of 51 °C, an IC50 (Pantothenate synthetase) of 1.9 µM and a cytotoxicity at 72 h, 50 µM [2] of 28.4%. It also gave an MIC [1] of 4.53 µM (≈ 1.56 µg/mL).

For NNC(=O)c1ccncc1 [ISONIAZID], the IC50 (Pantothenate synthetase) was > 25 µM and the MIC [1] was 0.72 µM (≈ 0.0987 µg/mL).

In the case of Cc1nc2ccccn2c1C(=O)N/N=C/c1ccc(OCc2ccccc2)cc1, the IC50 (Pantothenate synthetase) is reported as 5.37 µM and the MIC [1] is reported as 32.5 µM (≈ 12.5 µg/mL).

Cc1nc2ccccn2c1C(=O)Nc1ccccc1 showed an IC50 (Pantothenate synthetase) of 12.8 µM and an MIC [1] of 188 µM (≈ 47.2 µg/mL).

For CC[C@@H](CO)NCCN[C@@H](CC)CO [ETHAMBUTOL], the IC50 (Pantothenate synthetase) was > 25 µM and the MIC [1] was 7.64 µM (≈ 1.56 µg/mL).

Cc1nc2ccccn2c1C(=O)Nc1ccc(Br)cc1 showed an IC50 (Pantothenate synthetase) of 6.95 µM and an MIC [1] of 37.9 µM (≈ 12.5 µg/mL).

In the case of Cc1nc2ccccn2c1C(=O)Nc1ccc(Cl)cc1, the IC50 (Pantothenate synthetase) is reported as 2.6 µM and the MIC [1] is reported as 87.4 µM (≈ 25 µg/mL).

Cc1nc2ccccn2c1C(=O)N/N=C/c1ccc(Br)cc1 showed an IC50 (Pantothenate synthetase) of 4.43 µM and an MIC [1] of 35 µM (≈ 12.5 µg/mL).

With Cc1nc2ccccn2c1C(=O)Nc1ccccn1 the IC50 (Pantothenate synthetase) was > 25 µM and the MIC [1] was 98.8 µM (≈ 24.9 µg/mL).

Cc1nc2ccccn2c1C(=O)N/N=C/c1ccc(C(F)(F)F)cc1 gave an IC50 (Pantothenate synthetase) of 8.18 µM, a cytotoxicity at 72 h, 50 µM [2] of 24.6% and an MIC [1] of 9.01 µM (≈ 3.12 µg/mL).

Work on Cc1nc2ccccn2c1C(=O)NNC(=O)c1cccc([N+](=O)[O-])c1 yielded an IC50 (Pantothenate synthetase) of 9.2 µM and an MIC [1] of 36.8 µM (≈ 12.5 µg/mL).
